Shown are actives, neighbours in structure and some others; about 4.4% of the full set was active somewhere.
AI-2 QS modul = modulators of Vibrio harveyi AI-2 quorum sensing system. activity change, % at 7.5 µM. Vibrio harveyi JMH597 AI-2 luminescence/OD600 ratio, 9 h; active compounds read low; strain lacks LuxN and CqsS sensors; 0 = neutral-control median. 0.4% of 300,000 active; in the data active means activity change below about -75%, passing the limit was not always enough;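 further: luminescence divided by OD600 gain over 9 h not by final OD600 alone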
HTR2A ag = activates the mouse 5-HT2A serotonin receptor; P35363; CHO-K1 mHTR2A beta-arrestin complementation, luminescence; percent of 30 µM serotonin response; activation, % at 7.6 µM; 0.66% of 360,000 active; AID 624169;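 active means activation above a run cutoff, the mean activation of all tested compounds plus 3 SD, cut at about 14% in these data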
MsrA inh = bovine MsrA inhibition; purified bovine MsrA, absorbance read-out; inhibition, % at 15.5 µM; 0.75% of 360,000 active; AID 651718; in the data active means inhibition above about 4.5%
TbMetRS inhib = Trypanosoma brucei MetRS inhibition; purified T. brucei MetRS, ATP depletion, Kinase-Glo luminescence; inhibition, % at 11.9 µM; 0.4% of 360,000 active; AID 624268;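 active means inhibition above a per-plate cutoff of the control wells' mean inhibition plus 3 SD, cut at about 5.5% in these data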
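Measured by: Kinase-Glo luciferase luminescence reporting remaining unconsumed ATP. Material: purified T. brucei MetRS enzyme. Doses: 11.9 µM compound single dose, 0.9% DMSO. Medium: HEPES buffer containing pyrophosphatase, BSA, spermine, DTT. Times: 15 min preincubation, 2 h reaction, all 25 °C. Reagent: methionine, ATP and bulk E. coli tRNA.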
bovine MsrA act = bovine methionine sulfoxide reductase A activation; purified bovine MsrA, absorbance read-out; activation, % at 10.6 µM; 0.3% of 360,000 active; AID 602163; in the data active means activation above about 7.5%
AHR activator = activates the human aryl hydrocarbon receptor. activation, % at 5 µM. 2.5% of 320,000 active. AHR-responsive luciferase reporter cells, luminescence. P35869; in the data active means activation above about 47%
Target sequence (P35869 whole entry, looked up): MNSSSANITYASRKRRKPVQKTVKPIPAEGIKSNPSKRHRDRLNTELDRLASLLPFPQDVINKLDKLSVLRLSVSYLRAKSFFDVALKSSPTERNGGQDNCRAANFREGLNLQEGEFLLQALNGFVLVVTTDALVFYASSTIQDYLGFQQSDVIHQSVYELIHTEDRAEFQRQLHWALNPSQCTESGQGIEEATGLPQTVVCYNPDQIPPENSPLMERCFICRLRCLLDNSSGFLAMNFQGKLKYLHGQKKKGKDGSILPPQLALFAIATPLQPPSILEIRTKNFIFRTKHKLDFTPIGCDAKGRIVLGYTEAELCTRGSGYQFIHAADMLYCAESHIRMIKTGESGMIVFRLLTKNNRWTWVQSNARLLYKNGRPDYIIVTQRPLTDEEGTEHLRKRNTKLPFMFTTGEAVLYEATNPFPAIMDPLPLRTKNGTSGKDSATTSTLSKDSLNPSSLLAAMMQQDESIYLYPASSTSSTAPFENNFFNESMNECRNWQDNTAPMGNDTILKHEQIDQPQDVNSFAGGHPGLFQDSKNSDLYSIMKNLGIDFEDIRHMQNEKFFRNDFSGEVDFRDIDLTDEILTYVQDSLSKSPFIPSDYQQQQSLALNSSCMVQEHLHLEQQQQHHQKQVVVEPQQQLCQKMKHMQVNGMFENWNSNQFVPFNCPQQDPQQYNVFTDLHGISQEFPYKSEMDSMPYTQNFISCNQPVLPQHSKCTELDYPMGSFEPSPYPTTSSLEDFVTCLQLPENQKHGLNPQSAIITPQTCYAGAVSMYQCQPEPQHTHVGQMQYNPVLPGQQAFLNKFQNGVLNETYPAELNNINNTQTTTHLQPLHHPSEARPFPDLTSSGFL
MsrA act confirm = bovine methionine sulfoxide reductase A activation confirmed | shares compounds with bovine MsrA act | purified bovine MsrA, absorbance read-out | activation, % at 10.6 µM | 12% of 1,000 active | AID 602270; in the data active means activation above about 4%;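 further: enzyme coupled to thioredoxin and thioredoxin reductase with NADPH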
Numbers stand for hits; n = inactive; x = no result given.

SMILES | AI-2 QS modul | HTR2A ag | MsrA inh | TbMetRS inhib | bovine MsrA act | AHR activator | MsrA act confirm
CCN(CC)C(=O)CSc1nnc(-c2cc(-c3ccc(Cl)cc3)nc3ccccc23)o1 | n | n | n | n | n | n | x
COc1ccc(CNC(=O)COc2cc(=O)n(C)c3ccccc23)cc1 | n | n | n | n | n | n | x
Nc1ncnc2c1ncn2[C@@H]1O[C@H](CNCc2ccc(OCc3ccccc3)cc2)[C@@H](O)[C@H]1O | x | n | n | n | 7.7 | n | 4.3
O=c1[nH]c(=S)[nH]cc1Oc1ccc(Cl)cc1 | x | n | n | n | 9.0 | x | 4.2
CCOC(=O)N1CCC(=NNC(N)=O)C1 | x | n | n | n | n | x | x
Cc1ccc(C(=O)Nc2cccc(C(=O)N3CCOCC3)c2)cc1Cl | n | n | n | n | 21 | n | n
CC(C(=O)Nc1ccc2c(c1)OCCO2)N1Cc2ccccc2C1=O (stereo not drawn) | n | n | n | n | n | n | x
COc1ccc(/C=N/NC(=O)CC(=O)N/N=C/c2ccc(OC)cc2)cc1 | n | n | n | n | n | n | x
O=C(N/N=C/c1cccs1)C1COc2ccccc2O1 (stereo not drawn) | n | n | n | n | 8.6 | n | n
COc1cc(OC)c(NC(=O)NNC(=O)C(=O)NC2CC2)cc1Cl | x | x | n | x | x | x | x
CCN(CC(=O)Nc1ccccc1OC)C(=O)CSCc1ccc(C)cc1 | x | n | n | n | n | n | x
Fc1ccc(-c2nnc(SCc3ncc(-c4ccccc4)o3)n2CC2CCCO2)cc1 (stereo not drawn) | n | n | n | n | 11 | n | n
CCCNS(=O)(=O)c1cc2c(cc1Br)CCN2C(=O)CC | x | n | n | n | n | x | x
COC(=O)[C@H](NC(=O)c1cc(-c2ccccc2)nc2ccccc12)c1ccccc1 | n | n | n | n | 9.4 | n | n
COc1ccc(NS(=O)(=O)c2cc(NC(=O)c3ccc(F)cc3)ccc2OC)cc1 | n | n | n | n | 9.7 | n | n
Oc1csc(Cc2nc(-c3ccccc3F)cs2)n1 | n | n | n | n | n | n | x
C=CCn1c(=O)/c(=C\c2ccccn2)s/c1=C(/C#N)C(=O)NCC1CCCO1 (stereo not drawn) | n | n | n | n | n | n | x
COc1ccccc1CCNC(=O)C(=O)NCC1OCCN1C(=O)c1ccc(Cl)cc1 (stereo not drawn) | n | n | n | n | n | n | x
CCC(C)[C@H](NC(=O)N1CCC(C)CC1)C(=O)OC (stereo partly drawn) | n | n | n | n | 13.9 | n | n
O=C(Nc1ccc(Cl)cc1)c1ccc2c(c1)OCO2 | n | n | n | n | n | n | x
CCN(C(=O)COC(=O)CCC(=O)c1ccc(Cl)cc1)c1c(N)n(Cc2ccccc2)c(=O)[nH]c1=O | x | n | n | n | 7.7 | x | n
COc1ccc(Cl)cc1C(=O)CSc1nc(N)cc(N)n1 | n | n | n | n | 8.0 | n | n
Cc1ccc(S(=O)(=O)N2CCC(C(=O)OCC(=O)N3CCc4ccccc43)CC2)cc1 | n | n | n | n | 8.4 | n | n
CCOC(=O)c1c2c(n(-c3ccc(OC)cc3)c1C)C(=O)C(=O)c1ccccc1-2 | x | n | x | n | 7.7 | x | 6.2
O=[N+]([O-])c1ccc(C=NN2CCNC2=S)o1 | x | n | n | n | n | x | x
SMILES | AI-2 QS modul | HTR2A ag | MsrA inh | TbMetRS inhib | bovine MsrA act | AHR activator | MsrA act confirm
O=C(Nc1ccc2cn[nH]c2c1)c1c(Cl)cccc1Cl | n | n | n | n | n | n | x
O=C(NCC1CCCCC1)c1cccc([N+](=O)[O-])c1 | n | n | n | n | n | n | x
CCCCn1c(N)c(N(CC(C)C)C(=O)CC2CCCC2)c(=O)[nH]c1=O | n | n | n | n | n | n | x
Cc1cccc(N(CC(=O)NC2CCCC2)C(=O)CCCC(=O)Nc2ccccn2)c1 | n | n | n | n | 7.7 | n | n
CC(C)S(=O)(=O)N[C@@H]1c2cc3c(cc2[C@H](c2ccccc2)[C@H]1C)OCO3 | x | x | n | x | x | x | x
Cc1sc2nc(CN(C(=O)NC3CCCCC3)C3CCCC3)[nH]c(=O)c2c1C | n | n | n | n | n | n | x
CCN(CC)S(=O)(=O)c1ccc(N2CCCCC2)c(NC(=O)/C=C/c2ccc(OC)c(OC)c2)c1 | n | n | n | n | 15 | n | n
Cc1cccc(N2CCN(C3=NC(=O)C(=C4CCCCC4)S3)CC2)c1 | n | n | n | n | 8.0 | n | n
Cc1ccc(NC(=O)c2ccco2)c(NC(=O)c2ccccc2)c1 | n | n | n | n | n | n | x
COCCNC(=S)N(C)[C@H]1C[C@H]2c3[nH]c4cccc(-c5ccccc5)c4c3CCN2C(=O)[C@H]1[C@H](C)O | x | x | n | x | x | x | x
O=C(O)CCC(=O)N1CCN(c2cccc(Cl)c2)CC1 | n | n | n | n | n | n | x
CCOc1ccc(-c2cccc(NC(=O)COc3ccccc3)c2)nn1 | n | n | x | n | 8.8 | n | n
COc1ccc(OC)c(/C=N/N(CCC#N)C2=NS(=O)(=O)c3ccccc32)c1 | n | n | n | n | 7.9 | n | 5.3
CCC(=O)N/N=c1/sc2ccccc2n1C | n | n | n | n | n | n | x
CCOc1cc(N2CCOCC2)c(OCC)cc1NC(=O)CN1C(=O)NC2(CCCCCCC2)C1=O | n | n | n | n | n | n | x
CC1(C)CC(=O)C(C(N)=NC(=O)c2ccc([N+](=O)[O-])cc2)=C(O)C1 | n | n | n | n | 17 | n | n
C/C=C/C=N\NC(=O)c1ccncc1 | n | n | n | n | 14.7 | n | n
O=C(NCC1CCCO1)c1cc2n(n1)C(C(F)(F)F)CC(c1ccc(Br)cc1)N2 (stereo not drawn) | n | n | n | n | 10.9 | n | n
Cc1ccc(OCC(=O)Nc2cc(-c3nn4c(C)nnc4s3)ccc2C)cc1 | n | n | n | n | 9.7 | n | n
COc1ccc(C(=O)CSc2nc3ccccc3n2CC(=O)NC(C)(C)C)cc1 | x | n | n | n | 9.7 | n | n
COC(=O)c1cc(C(=O)NCc2ccc3c(c2)OCO3)cc([N+](=O)[O-])c1 | n | n | n | n | n | n | x
O=Nc1ccc(NOC(=O)c2ccccc2Br)cc1 | n | n | n | n | 10 | n | n
CCCc1cc(=O)[nH]c(N2CCN(Cc3ccc4c(c3)OCO4)CC2)n1 | n | n | n | n | n | x | x
COc1ccccc1C(=O)NC(=O)COC(=O)CCOc1cc(C)ccc1C | n | n | n | n | n | n | x
O=[N+]([O-])c1ccc(Sc2nc3ccccc3o2)c([N+](=O)[O-])c1 | n | n | n | n | 7.7 | n | n
COC(=O)/C=C1\S/C(=N/NC(=O)c2ccccc2)NC1=O | n | n | n | n | n | n | x
COc1cccc(CC(=O)OCC(=O)c2cc(OC)c(OC)c(OC)c2)c1 | x | n | n | n | 8.7 | n | n
Cc1ccc(S(=O)(=O)NC2=NCN(C(C)C)CN2)cc1 | x | n | n | n | n | n | x

Screening data as filed in PubChem BioAssay.
